# SENP7 block: SENP7 protease inhibitors, primary screen, biochemical, luminescence, uHTS; Sentrin-specific protease 7 (Homo sapiens), Q9BQF6; recombinant SENP7, Z-RLRGG-aminoluciferin luminescence, 40 min; inhibition, % at 5 µM; hit rate 1.5% among 330,000;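 active = inhibition above about 50% at the single test dose, limit read from the data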;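 also: plate controls were DMSO with enzyme for no effect and no enzyme buffer wells for full effect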
# SENP6 block: SENP6 protease inhibitors, primary screen, biochemical, luminescence, uHTS. Sentrin-specific protease 6 (Homo sapiens), Q9GZR1. AID 2599, 2010. Recombinant SENP6 catalytic domain, aminoluciferin luminescence. hit rate 1.8% among 330,000. inhibition, % at 10 µM;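 active = inhibition above about 50% at the single tested dose, limit read from the data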;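 also: plate controls were DMSO wells with enzyme for no effect and DMSO wells lacking enzyme for full effect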
# SENP8 block-1: SENP8 protease inhibitors, primary screen, biochemical, luminescence. purified SENP8, Z-RLRGG-aminoluciferin cleavage. inhibition, % at 10 µM. hit rate 1.2% among 330,000. AID 2540, 2010; in the data active = inhibition above about 50%
# UBC13 polyUb: UBC13 polyubiquitin chain formation inhibitors, primary screen, biochemical, TR-FRET, uHTS; hit rate 0.47% among 330,000; inhibition, % at 20 µM; Ubiquitin-conjugating enzyme E2 N (Homo sapiens), P61088; AID 485273, 2010; in the data active = inhibition above about 45%, passing the limit was not always enough
# SENP8 block-2: human SENP8 protease inhibitors, primary screen, biochemical, fluorescence, Nedd8 protein substrate, uHTS; recombinant SENP8; inhibition, % at 20 µM; hit rate 0.64% among 360,000; in the data active = inhibition mostly above about 40%, no sharp cut-off; inactive = mostly below about 27%
# Apaf1 inhib: inhibitors of human Apaf-1 apoptosome, primary screen, biochemical, DEVD-Rh110 fluorescence, uHTS | inhibition, % at 20 µM | hit rate 0.71% among 330,000 | reconstituted apoptosome caspase-3 activity; active = inhibition of at least 40% at 20 µM;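 also: plate controls were DMSO wells for no effect and DEVD-CHO caspase inhibitor wells for full effect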
#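 Material: reconstituted apoptosome with Apaf-1, cytochrome c, caspase-9, procaspase-3, dATP. Technique: Rh110 fluorescence intensity. Buffer or medium: pH 7.5 Hepes buffer with CHAPS, BSA, DTT. Times: 30 min plus 50 min, RT.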
# SENP8 confirm: SENP8 protease inhibitors, retest, confirmation, biochemical, luminescence, single concentration; AID 488912, 2010; Recombinant SENP8, Z-RLRGG-aminoluciferin luminescence, 60 min; hit rate 40% among 6,200; shares compounds with SENP7 block; inhibition, % at 12.5 µM;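 active = mean inhibition across replicates above about 50%, limit read from the data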
# SENP6 conf: SENP6 protease inhibitors, confirmation, biochemical, luminescence, single concentration. hit rate 58% among 6,200. shares compounds with SENP7 block. recombinant SENP6, Z-RLRGG-aminoluciferin luminescence. inhibition, % at 12.5 µM
# SENP7 conf: SENP7 protease inhibitors, retest, confirmation, biochemical, luminescence, single concentration; shares compounds with SENP7 block; recombinant SENP7, Z-RLRGG-aminoluciferin luminescence, 40 min; inhibition, % at 12.5 µM; hit rate 69% among 6,200; AID 488917, 2010
# Casp3 select: caspase-3 protease inhibitors, confirmation, selectivity assay for SENP inhibitor project, biochemical, single concentration; shares compounds with SENP7 block; purified caspase-3, Z-DEVD-aminoluciferin luminescence, 60 min; inhibition, % at 12.5 µM; hit rate 60% among 6,200; AID 488918, 2010;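 active = mean inhibition above about 50%, limit read from the data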;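 also: plate controls were enzyme with DMSO for no effect and wells without caspase-3 for full effect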
# Luc interf: luminescence interference (SENP counter-screen). hit rate 39% among 6,200. shares compounds with SENP7 block. Pre-incubated SENP8/Z-RLRGG-aminoluciferin, luciferase luminescence interference. inhibition, % at 12.5 µM;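 active = mean inhibition above about 50% when retested at one dose, limit read from the data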;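 also: plate controls were DMSO wells with completed reaction for no effect and substrate without enzyme for full effect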
# Numbers without * were called inactive; i = inactive; . = no result shown. Only some compounds are listed: those with a hit (about 3.1% of all), similar ones and a draw of the others.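 The calls were made as follows, unless noted: active = mean inhibition above about 50% in the one-dose retest (limit read from the data); inactive = the rest.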
SMILES,SENP7 block,SENP6 block,SENP8 block-1,UBC13 polyUb,SENP8 block-2,Apaf1 inhib,SENP8 confirm,SENP6 conf,SENP7 conf,Casp3 select,Luc interf
CCOc1ccc2nc(NC(=O)Nc3cccs3)sc2c1,39.8,67.6*,57.5*,12.4,-5.0,4.5,51.0*,60.9*,82.1*,31.9,38.2
CN(C)c1ccc(N=Nc2cccc3ccoc23)cc1,90.5*,86.3*,83.8*,-230.6,24.0,15.9,77.0*,76.7*,94.0*,48.0,28.3
O=C(NCCCN1CCOCC1)c1sc2cc([N+](=O)[O-])ccc2c1Cl,-1.5,62.4*,4.9,-32.2,13.4,22.3,-7.7,-5.3,-9.4,4.5,0.1
COC(=O)CC1(C(=O)OC)Nc2cc(Cl)c(Cl)cc2S(=O)(=O)N1O (stereo not drawn),.,.,.,.,6.4,.,.,.,.,.,.
C=CCn1c(SCc2nc(N)nc(N3CCCCC3)n2)nnc1-c1ccco1,61.0*,1.7,15.9,2.6,10.3,6.9,-12.0,-7.0,-9.1,0.9,1.5
COc1cccc(NC(=O)NCc2ccccn2)c1,-6.9,-0.5,-4.1,3.2,9.3,0.8,.,.,.,.,.
COc1ccc(CCNC(=O)C(F)(F)F)cc1S(N)(=O)=O,.,.,.,.,22.0,.,.,.,.,.,.
O=C(Nc1ccccc1Cl)c1ccc(C(=O)Nc2ccccc2Cl)cc1,.,.,.,.,-103.8,.,.,.,.,.,.
CN(C)C1CN(Cc2cn(Cc3ccc(C(F)(F)F)cc3)nn2)S(=O)(=O)C1 (stereo not drawn),.,.,.,.,15.6,.,.,.,.,.,.
CC(C)(C)c1ccc(C(=O)N2CCOC23CCCCC3)cc1,.,.,.,.,4.9,.,.,.,.,.,.
COc1ccc(-n2cc3ccc([N+](=O)[O-])cc3n2)cc1,86.9*,78.0*,78.3*,-3.8,9.3,0.6,47.1,50.7*,71.6*,59.4*,31.2
C=CCNc1nc(-c2ccc(Cl)cc2)cs1,74.7*,91.2*,80.4*,3.6,33.9,15.3,44.1,90.5*,100.4*,74.7*,90.8*
CC1(C(=O)NCc2cccc3ccccc23)CCN1C(=O)Cc1ccc(-c2ccccc2)cc1 (stereo not drawn),.,.,.,.,19.5,.,.,.,.,.,.
COc1ccc(-c2cc(=O)c3ccccc3s2)cc1,-8.8,92.8*,84.3*,8.0,-8.5,18.2,59.8*,90.6*,99.1*,82.2*,59.0*
O=C(Nc1ccc2c(c1)CCC2)c1ccccc1Br,34.1,45.4,20.8,-1.4,-0.7,11.0,.,.,.,.,.
Cn1ccnc1SCC(=O)c1ccc(O)cc1,40.1,54.7*,25.6,0.3,18.3,-10.6,21.3,16.4,66.9*,80.1*,52.5*
COc1c(Cl)cccc1-c1cn2ccccc2n1,92.7*,93.0*,88.5*,11.1,-412.8,-15.2,92.7*,92.6*,100.7*,92.2*,44.2
Fc1ccc(-c2nc3n(n2)Cc2ccccc2-3)cc1,99.4*,99.8*,95.0*,3.9,19.1,-3.5,92.8*,97.5*,102.4*,97.6*,64.2*
COC(=O)Cc1ccc(OC2(C)CCN(Cc3ccccc3OC(F)F)C2)cc1 (stereo not drawn),.,.,.,.,18.4,.,.,.,.,.,.
COc1ccc(NCc2nc3ccccc3n2C)cc1,45.4,68.1*,33.3,-13.7,12.4,-4.5,65.2*,63.5*,84.7*,86.6*,70.5*
CCCCC(C(=O)NC(C)(C)C)N(Cc1ccccc1Cl)C(=O)c1snc(C(N)=O)c1N (stereo not drawn),5.1,5.9,4.2,33.5,-301.2,23.4,.,.,.,.,.
COc1ccc(/C=N/Nc2ccc(C(=O)O)cc2)c(OC)c1OC,21.3,-6.7,6.8,-2.6,-197.1,10.3,.,.,.,.,.
Cc1cnc(NC(=O)c2cccs2)s1,57.2*,68.9*,49.9,-2.6,-9.1,6.7,62.2*,59.9*,85.7*,83.8*,34.4
CNC(=O)c1ccsc1NC(=O)c1ccc2c(c1)CCCC2,53.9*,58.7*,38.4,10.0,-200.5,9.0,59.5*,60.0*,82.2*,32.3,21.7
Cc1ccc(C(=O)Nc2ccc3ccccc3c2)cc1,97.2*,91.4*,87.4*,3.8,8.1,-1.7,12.9,51.3*,100.6*,89.0*,34.9
SMILES,SENP7 block,SENP6 block,SENP8 block-1,UBC13 polyUb,SENP8 block-2,Apaf1 inhib,SENP8 confirm,SENP6 conf,SENP7 conf,Casp3 select,Luc interf
CN(CCO)c1cc(N2CCCCC2)c2nonc2c1[N+](=O)[O-],-7.3,16.3,-7.5,-76.8,27.4,1.3,.,.,.,.,.
O=C(CC(Nc1ccc(F)cc1)C(=O)O)c1ccccc1 (stereo not drawn),74.4*,96.0*,82.7*,-8.5,-29.6,17.2,69.2*,82.5*,90.8*,83.4*,31.0
Cc1csc(NC(=O)c2ccoc2C)n1,88.9*,90.0*,75.1*,6.5,-19.3,2.0,81.5*,81.5*,95.7*,92.9*,81.8*
COc1ccc(-c2ccc3c(c2)c(Sc2ccccc2)c(-c2ccccc2)n3C)cc1,.,.,.,.,-363.6,.,.,.,.,.,.
O=C(CSc1nnc(NC(=O)c2ccccc2F)s1)Nc1ccccc1F,61.0*,80.4*,69.2*,-19.6,-80.8,13.9,47.4,78.6*,90.6*,86.7*,13.2
CCc1nc2c(OCCOc3ccc(F)cc3)cccn2c1N(C)C(=O)CC(C)C,.,.,.,.,11.1,.,.,.,.,.,.
Cc1c(C(=O)Nc2nnc(C(F)(F)F)s2)oc2ccccc12,62.3*,47.5,38.5,-1.3,-236.7,5.0,52.7*,53.9*,59.6*,58.9*,22.2
COc1cccc(NC(=O)c2ccc3c(c2)N(C)CCS3)c1,95.9*,91.2*,94.1*,18.1,-466.0,8.3,95.2*,95.7*,100.3*,93.8*,95.6*
COc1ccc(C)cc1Nc1n[n+](-c2ccccc2)c(-c2ccc(NC(C)=O)cc2)s1,5.8,-17.7,-6.2,32.1,-7.9,20.0,.,.,.,.,.
COc1ccc(CC(=O)Nc2ccc(C(N)=O)cc2)cc1,-11.2,-9.3,-1.0,12.6,23.2,-30.0,.,.,.,.,.
